Source: ChEMBL document CHEMBL2157981, “Synthesis of new antimicrobial pyrrolo[2,1-a]isoquinolin-3-ones” (2012)
Activity calls are given as the source filed them. The calls are words filed in the database; no cut-off is given here.

Columns and labels:
Aspergillus parasiticus [1] = assay: Fungicidal activity against Aspergillus parasiticus CECT 2681 at 0.2 mg/disk after 48 hrs by agar diffusion assay; assay type: functional
Method in brief: (§1)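 Fungi were grown 7 days at 28 °C on PDA, then suspended in 0.05% Tween 80 in sterile water to about 10^6 conidia/mL. 1 mL was mixed into 15 mL PDA. After setting, four 0.5 cm paper disks impregnated with test product were added. Controls were solvent-only disks and benomyl disks, dosed per fungus. The read-out was the no-growth inhibition zone (mm), as the mean ± SE of three independent experiments.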

Staphylococcus aureus [2] = assay: Bactericidal activity against Staphylococcus aureus CECT 86 at 0.2 mg/disk after 24 hrs by agar diffusion assay; assay type: functional
Method in brief: (§2)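 Each bacterium, kept as 24-h cultures on solid-medium slants, was reactivated in Nutrient Broth for 24 h at 28 or 37 °C depending on species. 1 mL of this suspension was plated and overlaid with 15 mL Plate Count Agar. Once the agar solidified, five paper disks loaded with test product were applied. Plates were incubated 24 h in the dark at 28 or 37 °C by species.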

[3] = test system: Pectobacterium carotovorum; assay: Bactericidal activity against Erwinia carotovora CECT 225 at 0.2 mg/disk after 24 hrs by agar diffusion assay; assay type: functional; method in brief: as §2
Fusarium culmorum [4] = assay: Fungicidal activity against Fusarium culmorum CCM 172 at 0.2 mg/disk after 48 hrs by agar diffusion assay; assay type: functional; method in brief: as §1
Trichoderma viride [5] = assay: Fungicidal activity against Trichoderma viride CECT 2423 at 0.2 mg/disk after 48 hrs by agar diffusion assay; assay type: functional; method in brief: as §1
Salmonella typhi [6] = assay: Bactericidal activity against Salmonella typhi CECT 409 at 0.2 mg/disk after 24 hrs by agar diffusion assay; assay type: functional, Salmonella enterica subsp. enterica serovar Typhi; conditions: for Activity: Salmonella enterica subsp. enterica serovar Typhi
Method in brief: (§3)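 Bacteria from 24-h slant cultures reactivated in Nutrient Broth for 24 h at 28 or 37 °C depending on strain. 1 mL of suspension was placed in a plate and overlaid with 15 mL Plate Count Agar. After solidification, five paper disks loaded with compound were applied. Plates were incubated 24 h in the dark at 28 or 37 °C depending on strain.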

Geotrichum candidum [7] = assay: Fungicidal activity against Geotrichum candidum CCM 245 at 0.2 mg/disk after 48 hrs by agar diffusion assay; assay type: functional; method in brief: as §1
Bacillus cereus [8] = assay: Bactericidal activity against Bacillus cereus CECT 148 at 0.2 mg/disk after 24 hrs by agar diffusion assay; assay type: functional; method in brief: as §2
[9] = test system: Phytophthora citrophthora; assay: Fungicidal activity against Phytophthora citrophthora CECT 2353 at 0.2 mg/disk after 48 hrs by agar diffusion assay; assay type: functional; method in brief: as §1
Enterococcus faecalis [10] = assay: Bactericidal activity against Enterococcus faecalis CECT 481 at 0.2 mg/disk after 24 hrs by agar diffusion assay; assay type: functional; method in brief: as §2
Escherichia coli [11] = assay: Bactericidal activity against Escherichia coli CECT 405 at 0.2 mg/disk after 24 hrs by agar diffusion assay; assay type: functional; method in brief: as §2
Escherichia coli [12] = assay: Bactericidal activity against Escherichia coli CECT 100 at 0.2 mg/disk after 24 hrs by agar diffusion assay; assay type: functional; method in brief: as §2
Trichoderma viride [13] = assay: Fungicidal activity against Trichoderma viride CECT 2423 at 0.4 mg/disk after 48 hrs by agar diffusion assay; assay type: functional, organism-based; method in brief: as §1
Aspergillus parasiticus [14] = assay: Fungicidal activity against Aspergillus parasiticus CECT 2681 at 0.4 mg/disk after 48 hrs by agar diffusion assay; assay type: functional, organism-based; method in brief: as §1
Geotrichum candidum [15] = assay: Fungicidal activity against Geotrichum candidum CCM 245 at 0.4 mg/disk after 48 hrs by agar diffusion assay; assay type: functional, organism-based; method in brief: as §1
[16] = test system: Phytophthora citrophthora; assay: Fungicidal activity against Phytophthora citrophthora CECT 2353 at 0.4 mg/disk after 48 hrs by agar diffusion assay; assay type: functional, organism-based; method in brief: as §1
Fusarium culmorum [17] = assay: Fungicidal activity against Fusarium culmorum CCM 172 at […] after 48 hrs by agar diffusion assay; assay type: functional, organism-based; conditions: 0.4 mg/disk; method in brief: as §1
Enterococcus faecalis [18] = assay: Bactericidal activity against Enterococcus faecalis CECT 481 at 0.3 mg/disk after 24 hrs by agar diffusion assay; assay type: functional, organism-based; method in brief: as §2
[19] = test system: Pectobacterium carotovorum; assay: Bactericidal activity against Erwinia carotovora CECT 225 at 0.3 mg/disk after 24 hrs by agar diffusion assay; assay type: functional, organism-based; method in brief: as §2
Salmonella typhi [20] = assay: Bactericidal activity against Salmonella typhi CECT 409 at 0.3 mg/disk after 24 hrs by agar diffusion assay; assay type: functional, organism-based; conditions: Salmonella enterica subsp. enterica serovar Typhi; method in brief: as §3
Escherichia coli [21] = assay: Bactericidal activity against Escherichia coli CECT 405 at 0.3 mg/disk after 24 hrs by agar diffusion assay; assay type: functional, organism-based; method in brief: as §2
Bacillus cereus [22] = assay: Bactericidal activity against Bacillus cereus CECT 148 at 0.3 mg/disk after 24 hrs by agar diffusion assay; assay type: functional, organism-based; method in brief: as §2
Staphylococcus aureus [23] = assay: Bactericidal activity against Staphylococcus aureus CECT 86 at 0.3 mg/disk after 24 hrs by agar diffusion assay; assay type: functional, organism-based; method in brief: as §2
Escherichia coli [24] = assay: Bactericidal activity against Escherichia coli CECT 100 at 0.3 mg/disk after 24 hrs by agar diffusion assay; assay type: functional, organism-based; method in brief: as §2

SMILES | inhibition zone (IZ) (Staphylococcus aureus [2]) [mm] | inhibition zone (IZ) [3] [mm] | inhibition zone (IZ) (Salmonella typhi [6]) [mm] | inhibition zone (IZ) (Bacillus cereus [8]) [mm] | inhibition zone (IZ) (Enterococcus faecalis [10]) [mm] | inhibition zone (IZ) (Escherichia coli [11]) [mm] | inhibition zone (IZ) (Escherichia coli [12]) [mm] | Activity (Trichoderma viride [13]) | Activity (Aspergillus parasiticus [14]) | Activity (Geotrichum candidum [15]) | Activity [16] | Activity (Fusarium culmorum [17]) | other results
O=C1CCC2c3ccc(O)cc3CCN12 (stereo not drawn) | 0 | 0 | 0 | 7.5 | 0 | 0 | 0 | – | – | – | – | – | Activity (Aspergillus parasiticus [1]): inactive; Activity (Fusarium culmorum [4]): inactive; Activity (Trichoderma viride [5]): inactive; Activity (Geotrichum candidum [7]): inactive; Activity [9]: inactive
O=C(COc1cc2c(cc1OCC(=O)Nc1ccccc1)C1CCC(=O)N1CC2)Nc1ccccc1 (stereo not drawn) | – | – | – | – | – | – | – | inactive | inactive | inactive | inactive | inactive | Activity (Staphylococcus aureus [2]): inactive; Activity [3]: inactive; Activity (Salmonella typhi [6]): inactive; Activity (Bacillus cereus [8]): inactive; Activity (Enterococcus faecalis [10]): inactive; Activity (Escherichia coli [11]): inactive; Activity (Escherichia coli [12]): inactive
O=C(COc1ccc2c(c1)CCN1C(=O)CCC21)N1CCCCC1 (stereo not drawn) | – | – | – | – | – | – | – | – | – | – | – | – | Activity (Aspergillus parasiticus [1]): inactive; Activity (Staphylococcus aureus [2]): inactive; Activity [3]: inactive; Activity (Fusarium culmorum [4]): inactive; Activity (Trichoderma viride [5]): inactive; Activity (Salmonella typhi [6]): inactive; Activity (Geotrichum candidum [7]): inactive; Activity (Bacillus cereus [8]): inactive; Activity [9]: inactive; Activity (Enterococcus faecalis [10]): inactive; Activity (Escherichia coli [11]): inactive; Activity (Escherichia coli [12]): inactive
CN(C)[C@@H]1C(O)=C(C(N)=O)C(=O)[C@@]2(O)C(O)=C3C(=O)c4c(O)cccc4[C@@](C)(O)[C@H]3C[C@@H]12 [TETRACYCLINE] | 27 | 13.33 | – | 24.33 | 26 | 25.66 | 25.66 | – | – | – | – | – | –
COc1cc2c(cc1OC)C1CCC(=O)N1CC2 (stereo not drawn) | – | – | – | – | – | – | – | inactive | inactive | inactive | inactive | inactive | Activity (Enterococcus faecalis [18]): Active; Activity [19]: Active; Activity (Salmonella typhi [20]): Active; Activity (Escherichia coli [21]): Active; Activity (Bacillus cereus [22]): Active; Activity (Staphylococcus aureus [23]): Active; Activity (Escherichia coli [24]): Active
O=C1CCC2c3ccc(OCc4ccc(F)cc4)cc3CCN12 (stereo not drawn) | 6.33 | 8 | 0 | 7.5 | 0 | 6.16 | 0 | – | – | – | – | – | inhibition zone (IZ) (Aspergillus parasiticus [1]): 7.83 mm; inhibition zone (IZ) (Fusarium culmorum [4]): 10.5 mm; inhibition zone (IZ) (Trichoderma viride [5]): 8.1 mm; inhibition zone (IZ) (Geotrichum candidum [7]): 7 mm; inhibition zone (IZ) [9]: 10.66 mm
O=C1CCC2c3cc(O)c(O)cc3CCN12 (racemic) | 0 | 0 | 0 | 6.66 | 0 | 0 | 0 | inactive | inactive | inactive | inactive | inactive | –
